Results published in ChEMBL document CHEMBL4014337, “Antimalarial Inhibitors Targeting Serine Hydroxymethyltransferase (SHMT) with in Vivo Efficacy and Analysis of their Binding Mode Based on X-ray Cocrystal Structures” (J Med Chem, 2017).

What was measured:
[1] = Partition coefficient, logD of compound at pH 7.4 by HPLC analysis; format: physicochemical; details: octanol/water
Method in brief: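 logD at pH 7.4 measured by HPLC.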

[2] = tested on: Salmonella typhimurium; experiment: Mutagenicity in Salmonella typhimurium TA98 assessed as increase in number of revertant colonies at 1250 to 5000 ug/ml in absence of ariclor-induced rat liver S9 fraction by Ames test relative to control; format: toxicity; details: salmonella enterica subsp. enterica serovar typhimurium
Method in brief: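 Ames plate incorporation test run in two independent experiments across five Salmonella strains, with and without metabolic activation. Revertant colonies were counted per plate and compared with concurrent vehicle controls. A reproducible increase of ≥2-fold in revertant colony number over vehicle control was scored as evidence of mutagenicity.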

[3] = Kinetic solubility of the compound in pH 6.5 phosphate buffer after 30 mins by nephelometry; format: physicochemical; details: pH 6.5, 0.5 h
[4] = Kinetic solubility of the compound in pH 2 HCl after 30 mins by nephelometry; format: physicochemical; details: buffer, pH 2, 0.5 h
[5] = Cytotoxicity against human HepG2 cells after 72 hrs by CyQuant-Direct reagent based fluorescence assay; format: cell-based

Row | logD [1] | Kinetic_solubility [3] | Kinetic_solubility [4] | SMILES | fold change (FC) [2] | IC20 at 72 h [5] [µM]
1 | 1.5 | Soluble | Soluble | Cc1[nH]nc2c1C(c1cc(F)cc(-c3cccc(C(=O)O)c3)c1)(C(C)C)C(C#N)=C(N)O2 (racemic) | >= 2 | 
2 | 1.4 |  |  | Cc1[nH]nc2c1C(c1cc(C#N)cc(-c3cccc(C(=O)O)c3)c1)(C(C)C)C(C#N)=C(N)O2 (racemic) |  | 
3 |  | Soluble | Soluble | Cc1[nH]nc2c1C(c1cc(N3CCS(=O)(=O)CC3)cc(C(F)(F)F)c1)(C(C)C)C(C#N)=C(N)O2 (racemic) |  | 
4 | 1.2 |  |  | Cc1[nH]nc2c1C(c1cc(F)cc(N3CCC(C(=O)O)CC3)c1)(C(C)C)C(C#N)=C(N)O2 (racemic) |  | 
5 |  | Soluble | Soluble | Cc1[nH]nc2c1C(c1cc(F)cc(N3CCOCC3)c1)(C(C)C)C(C#N)=C(N)O2 (racemic) |  | 
6 |  |  |  | Cc1[nH]nc2c1C(c1cc(-c3cccnc3)cc(C(F)(F)F)c1)(C(C)C)C(C#N)=C(N)O2 (racemic) |  | 18.9
7 | 1.6 | Soluble | Soluble | Cc1[nH]nc2c1C(c1cc(N3CCC(C(=O)O)CC3)cc(C(F)(F)F)c1)(C(C)C)C(C#N)=C(N)O2 (racemic) |  | 
8 |  | Soluble | Soluble | Cc1[nH]nc2c1C(c1cc(F)cc(-c3ccncc3)c1)(C(C)C)C(C#N)=C(N)O2 (racemic) |  | 
9 | 1.8 |  |  | Cc1[nH]nc2c1C(c1cc(-c3cccc(C(=O)O)c3)cc(C(F)(F)F)c1)(C(C)C)C(C#N)=C(N)O2 (racemic) |  | 
10 |  | Soluble | Soluble | Cc1[nH]nc2c1C(c1cc(N3CC4CCCC4C3)cc(C(F)(F)F)c1)(C(C)C)C(C#N)=C(N)O2 (racemic) |  | 
11 | 1.7 | Soluble | Soluble | COc1ccc(-c2cc(C(F)(F)F)cc(C3(C(C)C)C(C#N)=C(N)Oc4n[nH]c(C)c43)c2)cc1C(=O)O (racemic) |  | 
